This is an account of results in ChEMBL document CHEMBL1128719, “The synthesis, structure-activity, and structure-side effect relationships of a series of 8-alkoxy- and 5-amino-8-alkoxyquinolone antibacterial agents” (J Med Chem, 1995).

For assay [1], the system named is Staphylococcus aureus. Nature of the assay: In vitro antibacterial activity was tested for Staphylococcus aureus UC-76. It counts as functional. The gist of the method: (§1)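 Microtitration (microdilution) MIC determination in μg/mL against a panel of Gram-positive, Gram-negative and anaerobic organisms. Values come from duplicate or triplicate experiments and are stated accurate to ±50%.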

The subject of assay [2] is Providencia rettgeri. The assay is described as follows: In vitro antibacterial activity was tested for Providencia rettgeri H1771. The format is functional. The essentials:
as §1

Assay [3] has as its system Clostridioides difficile. The assay is described as follows: In vitro antibacterial activity was tested for Clostridium diff CD1-1. It counts as functional.
The subject of assay [4] is Staphylococcus aureus. The assay is described as follows: In vitro antibacterial activity was tested for Staphylococcus aureus H228. It counts as functional. The essentials: as §1
The test system of assay [5] is Enterobacter cloacae. Nature of the assay: In vitro antibacterial activity was tested for Enterobacter cloacae HA2646. The format is functional.
The test system of assay [6] is Escherichia coli. Nature of the assay: In vitro antibacterial activity was tested for Escherichia coli H560. The format is functional. The gist of the method: as §1
Assay [7] concerns Streptococcus pneumoniae. Nature of the assay: In vitro antibacterial activity was tested for Streptococcus pneumoniae SV-1. The format is functional. The gist of the method: as §1
Assay [8] relates to Bacteroides fragilis. Nature of the assay: In vitro antibacterial activity against Bacteroides fragilis BFA. It counts as functional. The essentials:
as §1

Assay [9] relates to Cutibacterium acnes. The assay is described as follows: In vitro antibacterial activity was tested for Propion acnes PA5-1. The format is functional. The gist of the method:
as §1

Assay [10] relates to Peptoniphilus asaccharolyticus. The assay is described as follows: In vitro antibacterial activity was tested for Pepto asac PA 3-1. The format is functional. The essentials: as §1
Assay [11] relates to Pseudomonas aeruginosa. Nature of the assay: In vitro antibacterial activity was tested for Pseudomonas aeruginosa UI-18. The format is functional. The gist of the method: as §1
The subject of assay [12] is Klebsiella pneumoniae. The assay is described as follows: In vitro antibacterial activity was tested for Klebsiella pneumoniae MGH-2. The format is functional. The essentials: as §1
The test system of assay [13] is Clostridium perfringens. The assay is described as follows: In vitro antibacterial activity against Clostridium perfringens CP 3-1. The format is functional.
Assay [14] concerns Escherichia coli. Nature of the assay: In vitro antibacterial activity was tested for Escherichia coli Vogel. The format is functional. The gist of the method: as §1
In assay [15] the test system is Enterococcus faecalis. The assay is described as follows: In vitro antibacterial activity was tested for Streptococcus faecalis MGH-2. The format is functional. The gist of the method: as §1
The test system of assay [16] is Streptococcus pyogenes. The assay is described as follows: In vitro antibacterial activity was tested for Streptococcus pyogenes C203. It counts as functional. The essentials: as §1
Assay [17] deals with V79. The assay is described as follows: Clonogenic cytotoxicity against Chinese hamster V-79 cells. The format is functional, cell-based. Particulars: Cricetulus griseus.

The term MIC denotes the lowest concentration found to suppress growth. A lower MIC goes with a more susceptible organism. The term IC50 denotes the concentration needed to halve the response being measured. High values mean lower potency, low ones higher potency.

≈ marks a conversion by molar mass, not a printed value.

Regarding `COc1c(N2CC[C@H](N)C2)c(F)c(N)c2c(=O)c(C(=O)O)cn(C3CC3)c12`, the MIC in assay [1] was found to be 0.013 µg/mL (≈ 0.0345 µM); in assay [2], 0.2 µg/mL (≈ 0.531 µM); in assay [3], 3.1 µg/mL (≈ 8.24 µM); in assay [4], 0.025 µg/mL (≈ 0.0664 µM); in [5] it was 0.05 µg/mL (≈ 0.133 µM); in assay [6], 0.05 µg/mL (≈ 0.133 µM). Further, the MIC in assay [7] came to 0.025 µg/mL (≈ 0.0664 µM); in assay [8], 1.6 µg/mL (≈ 4.25 µM); in assay [9] it was 1.6 µg/mL (≈ 4.25 µM); in assay [10] it was 1.6 µg/mL (≈ 4.25 µM); in assay [11], 0.8 µg/mL (≈ 2.13 µM); in [12] it was 0.1 µg/mL (≈ 0.266 µM). In addition, the MIC in assay [13] was determined as 0.8 µg/mL (≈ 2.13 µM); in assay [14], 0.05 µg/mL (≈ 0.133 µM); in [15] it was 0.1 µg/mL (≈ 0.266 µM); in assay [16], 0.05 µg/mL (≈ 0.133 µM).
For the compound `COc1c(N2CCC(N)CC2)c(F)c(N)c2c(=O)c(C(=O)O)cn(C3CC3)c12`, the MIC in [1] turned out to be 0.013 µg/mL (≈ 0.0333 µM); in assay [2], 0.4 µg/mL (≈ 1.02 µM); in assay [3], 3.1 µg/mL (≈ 7.94 µM); in [4], 0.05 µg/mL (≈ 0.128 µM); in [5] it was 0.1 µg/mL (≈ 0.256 µM); in assay [6], 0.05 µg/mL (≈ 0.128 µM). In addition, the minimum inhibitory concentration (MIC) amounted to 0.013 µg/mL (≈ 0.0333 µM) in assay [7]; 3.1 µg/mL (≈ 7.94 µM) in [8]; 3.1 µg/mL (≈ 7.94 µM) in assay [9]; 1.6 µg/mL (≈ 4.1 µM) in assay [10]; 1.6 µg/mL (≈ 4.1 µM) in [11]; 0.2 µg/mL (≈ 0.512 µM) in assay [12]. Further, the MIC in [13] amounted to 0.8 µg/mL (≈ 2.05 µM); in [14] it was 0.1 µg/mL (≈ 0.256 µM); in assay [15], 0.05 µg/mL (≈ 0.128 µM); in assay [16] it was 0.025 µg/mL (≈ 0.064 µM). The compound also had an IC50 in assay [17] of 60 µg/mL (≈ 154 µM).
`Nc1c(F)c(N2CCCC(N)C2)c(F)c2c1c(=O)c(C(=O)O)cn2C1CC1` (stereo not given) had an IC50 in assay [17] of 19 µg/mL (≈ 50.2 µM).
Take `CCNCC1CCCN(c2c(F)cc3c(=O)c(C(=O)O)cn(C4CC4)c3c2OCC)C1` (stereo not given): the MIC in assay [1] is 0.05 µg/mL (≈ 0.116 µM); in assay [2], more than 3.1 µg/mL; in assay [3], 3.1 µg/mL (≈ 7.18 µM); in [4], 0.2 µg/mL (≈ 0.463 µM); in assay [5] it was 1.6 µg/mL (≈ 3.71 µM); in assay [6] it was 0.8 µg/mL (≈ 1.85 µM). The MIC in assay [7] was 0.1 µg/mL (≈ 0.232 µM); in assay [8], 3.1 µg/mL (≈ 7.18 µM); in assay [9], 3.1 µg/mL (≈ 7.18 µM); in [10] it was 0.4 µg/mL (≈ 0.927 µM); in [11], more than 3.1 µg/mL; in assay [12] it was 3.1 µg/mL (≈ 7.18 µM). Besides, the MIC in assay [13] was found to be 0.4 µg/mL (≈ 0.927 µM); in assay [14], 0.8 µg/mL (≈ 1.85 µM); in assay [15] it was 0.2 µg/mL (≈ 0.463 µM); in assay [16], 0.1 µg/mL (≈ 0.232 µM). Further, the IC50 in assay [17] is 460 µg/mL (≈ 1070 µM).
Turning to `CCNCC1CCN(c2c(F)cc3c(=O)c(C(=O)O)cn(C4CC4)c3c2OC)C1` (stereo not given), the MIC in assay [1] came to 0.006 µg/mL (≈ 0.0149 µM); in assay [2], 0.4 µg/mL (≈ 0.991 µM); in assay [3], 0.2 µg/mL (≈ 0.496 µM); in assay [4], 0.025 µg/mL (≈ 0.062 µM); in assay [5], 0.1 µg/mL (≈ 0.248 µM); in assay [6], 0.05 µg/mL (≈ 0.124 µM). The MIC in assay [7] stood at 0.013 µg/mL (≈ 0.0322 µM); in assay [8] it was 0.4 µg/mL (≈ 0.991 µM); in assay [9], 0.4 µg/mL (≈ 0.991 µM); in assay [10], 0.2 µg/mL (≈ 0.496 µM); in [11] it was 1.6 µg/mL (≈ 3.97 µM); in assay [12] it was 0.2 µg/mL (≈ 0.496 µM). Further, the MIC turned out to be 0.05 µg/mL (≈ 0.124 µM) in assay [13], 0.1 µg/mL (≈ 0.248 µM) in assay [14], 0.025 µg/mL (≈ 0.062 µM) in [15] and 0.013 µg/mL (≈ 0.0322 µM) in assay [16].
Turning to `CCOc1c(N2CCCC(N)C2)c(F)cc2c(=O)c(C(=O)O)cn(C3CC3)c12` (stereo not given), the MIC in assay [1] was 0.025 µg/mL (≈ 0.0642 µM); in assay [2] it was 0.8 µg/mL (≈ 2.05 µM); in [4], 0.1 µg/mL (≈ 0.257 µM); in assay [5] it was 0.4 µg/mL (≈ 1.03 µM); in [6] it was 0.2 µg/mL (≈ 0.514 µM); in assay [7], 0.2 µg/mL (≈ 0.514 µM). The MIC in assay [11] turned out to be 3.1 µg/mL (≈ 7.96 µM); in assay [12], 0.4 µg/mL (≈ 1.03 µM); in assay [14], 0.2 µg/mL (≈ 0.514 µM); in assay [15], 0.2 µg/mL (≈ 0.514 µM); in [16], 0.2 µg/mL (≈ 0.514 µM). For the same compound, in [17], the IC50 turned out to be 210 µg/mL (≈ 539 µM).
Regarding `COc1c(N2CCCC(N)C2)c(F)cc2c(=O)c(C(=O)O)cn(C3CC3)c12` (stereo not given), the MIC in [1] worked out at 0.006 µg/mL (≈ 0.016 µM); in assay [2], 0.4 µg/mL (≈ 1.07 µM); in [3] it was 0.8 µg/mL (≈ 2.13 µM); in [4], 0.05 µg/mL (≈ 0.133 µM); in assay [5], 0.1 µg/mL (≈ 0.266 µM); in assay [6] it was 0.05 µg/mL (≈ 0.133 µM). Moreover, the MIC in [7] is 0.013 µg/mL (≈ 0.0346 µM); in [8] it was 0.4 µg/mL (≈ 1.07 µM); in assay [9] it was 0.2 µg/mL (≈ 0.533 µM); in assay [10], 0.8 µg/mL (≈ 2.13 µM); in assay [11] it was 1.6 µg/mL (≈ 4.26 µM); in assay [12], 0.2 µg/mL (≈ 0.533 µM). Also, the MIC in [13] turned out to be 0.4 µg/mL (≈ 1.07 µM); in [14], 0.1 µg/mL (≈ 0.266 µM); in [15], 0.025 µg/mL (≈ 0.0666 µM); in assay [16], 0.013 µg/mL (≈ 0.0346 µM).
